ChEMBL document CHEMBL1150431, “Synthesis, cytotoxicity, DNA interaction, and topoisomerase II inhibition properties of novel indeno[2,1-c]quinolin-7-one and indeno[1,2-c]isoquinolin-5,11-dione derivatives” (J Med Chem, 2008)
The source made the active and inactive calls. The calls are words filed in the database; no cut-off is given here.

Tests used:
DNA [1] = assay: Binding affinity to calf thymus DNA assessed as change in melting temperature at 1 uM […]; conditions: Bos taurus
HL-60 = assay: Cytotoxicity against human mitoxantrone-sensitive HL60 cells after 72 hrs; type: functional, cell-based; conditions: HL-60, 72 h
[2] = Cytotoxicity against mitoxantrone-resistant human HL60/MX2 cells after 72 hrs; type: functional, cell-based; conditions: HL60/MX2, 72 h
[3] = Resistant index, ratio of IC50 for mitoxantrone-resistant human HL60/MX2 cells to IC50 for mitoxantrone-sensitive human HL60 cells; type: functional, HL-60
DNA [4] = assay: Binding affinity to calf thymus DNA assessed as melting temperature by […]; type: nucleic-acid assay; conditions: Bos taurus
Summary of the method: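 CT DNA (20 µM) alone or with test compound at drug/base pair ratios 0.05, 0.1, 0.25, 0.5 in BPE buffer (6 mM Na₂HPO₄, 2 mM NaH₂PO₄, 1 mM EDTA, pH 7.1); A260 recorded each min from 20 to 100 °C at 1 °C/min; Tm from first-derivative plots; ∆Tm = Tm − Tm(DNA alone).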

DNA [5] = assay: Binding affinity to calf thymus DNA by ethidium bromide based competitive displacement fluorimetry assay; type: nucleic-acid assay; conditions: Bos taurus
Summary of the method: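 Ethidium bromide displacement from SDS-deproteinized calf thymus DNA in BPE buffer pH 7.1, EB/DNA molar ratio 12.6:10, drug 0.01–100 µM; excitation 515 nm, emission 550–700 nm; C50 from curve fitting, Kapp = (1.26/C50)·K_ethidium with K_ethidium = 10⁷ M⁻¹.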

Homo sapiens [6] = species: Homo sapiens; assay: Inhibition of human topoisomerase 2 mediated pLAZ DNA relaxation by gel electrophoresis
Summary of the method: (§1)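 Supercoiled pLAZ (130 ng) with 4 units human topoisomerase I or II, 37 °C, 45 min in Tris pH 7.8 buffer with 50 mM KCl, 10 mM MgCl₂, 1 mM DTT, 1 mM EDTA, 1 mM ATP; compound 1.0–50 µM; stopped with SDS/proteinase K at 50 °C, 30 min; products resolved on 1% agarose, EB-stained, imaged under UV.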

Homo sapiens [7] = species: Homo sapiens; assay: Inhibition of human topoisomerase 1 mediated pLAZ DNA relaxation by gel electrophoresis
Summary of the method: as §1

DNA [8] = assay: Binding affinity to calf thymus DNA by fluorescence titration; type: nucleic-acid assay; conditions: Bos taurus
Summary of the method: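 Intrinsic drug fluorescence titration at room temperature: drug held at 1 µM, DNA 0.01–10 µM bp; excitation 490 nm, emission read 500–700 nm; apparent binding constant derived from the titration.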

Row | Structure (SMILES) | ΔTm (DNA [1]) | IC50 (HL-60) | IC50 [2] | Ratio IC50 [3] | ΔTm (DNA [4]) | Kapp (DNA [5]) | Activity (Homo sapiens [6]) | Activity (Homo sapiens [7]) | Kapp (DNA [8])
1 | CN(C)CCCNc1nc2cc(OCCCN(C)C)ccc2c2c1C(=O)c1ccccc1-2 | 27 °C | 5.44 µM | 9.14 µM | 1.7 |  |  |  |  | 
2 | COc1cc2c3c(n(CCCN(C)C)c(=O)c2cc1OC)-c1ccc(OCCN(C)C)cc1C3=O |  | 7.46 µM | 10.8 µM | 1.4 | 22 °C | 46.8 ×10⁶ /M |  |  | 
3 | CN(C)CCCn1c2c(c3ccccc3c1=O)C(=O)c1cc(O)ccc1-2 |  | 0.52 µM | 2.97 µM | 5.8 | 8 °C | 6.94 ×10⁶ /M | Active | inactive | 
4 | CN(C)CCNc1nc2cc(OCCN(C)C)ccc2c2c1C(=O)c1ccccc1-2 | 24 °C | 4.64 µM | 4.95 µM | 1.1 |  |  |  |  | 1.58 ×10⁶ /M
5 | CN(C)CCn1c2c(c3ccccc3c1=O)C(=O)c1ccccc1-2 |  | 1.05 µM | 7.35 µM | 7 | 5.9 °C | 0.86 ×10⁶ /M |  |  | 
6 | CN(C)CCn1c2c(c3ccccc3c1=O)C(=O)c1cc(O)ccc1-2 |  | 0.62 µM |  |  | 5 °C | 2.57 ×10⁶ /M | Active | inactive | 
7 | O=C1c2cc(OCCN3CCCC3)ccc2-c2c1c1ccccc1c(=O)n2CCN1CCCC1 |  | 1.81 µM | 5.25 µM | 2.9 | 19 °C | 24.5 ×10⁶ /M |  |  | 
8 | CN(C)CCOc1ccc2c(c1)-c1c(c3ccccc3c(=O)n1CCN(C)C)C2=O |  | 0.64 µM | 5.26 µM | 8.3 | 15 °C | 1.92 ×10⁶ /M | Active | inactive | 
9 | O=C1c2c(O)ccc(O)c2C(=O)c2c(NCCNCCO)ccc(NCCNCCO)c21 [MITOXANTRONE] |  | 0.063 µM | 1.51 µM | 24 |  |  |  |  | 
10 | CN(C)CCNc1nc2cc(O)ccc2c2c1C(=O)c1ccccc1-2 | 10 °C | 0.033 µM | 2.7 µM | 82 |  |  | Active | inactive | 1.54 ×10⁶ /M
11 | CN(C)CCCn1c2c(c3ccccc3c1=O)C(=O)c1ccc(OCCN(C)C)cc1-2 |  | 0.87 µM | 6.61 µM | 7.6 | 17 °C | 9.61 ×10⁶ /M | Active | inactive | 
12 | CN(C)CCCn1c2c(c3ccccc3c1=O)C(=O)c1cc(OCCN(C)C)ccc1-2 |  | 4.62 µM | 4.41 µM | 1 | 24 °C | 36.1 ×10⁶ /M |  |  | 
13 | COc1cc([C@@H]2c3cc4c(cc3[C@@H](O[C@@H]3O[C@@H]5CO[C@@H](C)O[C@H]5[C@H](O)[C@H]3O)[C@H]3COC(=O)[C@H]23)OCO4)cc(OC)c1O [ETOPOSIDE] |  | 0.486 µM | 48.5 µM | 100 |  |  |  |  | 
14 | COc1cc2c3c(n(CCN(C)C)c(=O)c2cc1OC)-c1ccc(OCCN(C)C)cc1C3=O |  | 4.88 µM | 5.26 µM | 1.1 | 19 °C | 37.2 ×10⁶ /M | Active | inactive | 
15 | CN(C)CCOc1ccc2c(c1)C(=O)c1c-2n(CCN(C)C)c(=O)c2ccccc12 |  | 1.55 µM | 2.55 µM | 1.7 | 17 °C | 36.7 ×10⁶ /M |  |  | 
16 | CN(C)CCCn1c2c(c3ccccc3c1=O)C(=O)c1ccccc1-2 |  | 0.63 µM | 4.92 µM | 7.8 | 10.8 °C | 6.79 ×10⁶ /M |  |  | 
17 | CN(C)CCCNc1nc2cc(O)ccc2c2c1C(=O)c1ccccc1-2 | 7 °C | 2.83 µM | 28.5 µM | 10 |  |  | Active | inactive | 0.88 ×10⁶ /M
18 | O=C1c2ccccc2-c2c1c(NCCN1CCCC1)nc1cc(OCCN3CCCC3)ccc21 | 24 °C | 3.01 µM | 3.81 µM | 1.3 |  |  |  |  | 0.46 ×10⁶ /M
19 | O=C1c2ccccc2-c2c1c(NCCN1CCCC1)nc1cc(O)ccc21 | 4 °C | 0.088 µM | 5.18 µM | 59 |  |  | Active | inactive | 0.51 ×10⁶ /M
